Activity calls are given as the source filed them. The calls are words filed in the database; no cut-off is given here.
Key:
[1] = test system: Fusarium solani; assay: Antifungal activity against mid- inoculum 6.5 x 10^5 conidia/ml Fusarium solani infected in ICR mouse assessed as rate of survival at 50 mg/kg, po BID treated 2 days prior of infection; type: functional, organism-based; set-up: dose 50 mg/kg
Procedure, shortened: (§1)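 Dosing began 2 days before i.v. F. solani 95-2478 challenge in ICR mice made neutropenic with 5-fluorouracil (150 mg/kg i.v., day −1). Posaconazole oral suspension was gavaged BID through day 9, with observation off drug until day 15, n ≥10 per regimen. Moribund animals were euthanized and scored dead the next day. Kaplan-Meier median survival was compared with untreated controls.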

[2] = Drug concentration in uninfected nonimmunosppressed ICR mouse serum at 50 mg/kg, po BID after 4 hrs; type: ADME, organism-based; set-up: dose 50 mg/kg, route oral; conditions: read-out: Drug uptake
Procedure, shortened: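 Uninfected, nonimmunosuppressed mice received 5 oral-gavage BID doses, and serum was taken 4 h after the last dose. Serum (100 μl, duplicate) was placed in wells cut in potato dextrose agar seeded with Candida kefyr ATCC 66028 at 1 × 10^4 cells/ml. Inhibition zones were measured after 48 h, and concentration was interpolated from a standard curve.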

[3] = test system: Fusarium solani; assay: Antifungal activity against high inoculum 2.9 x 10^6 conidia/animal Fusarium solani infected in ICR mouse assessed as rate of survival at 50 mg/kg, po BID treated after 12 hrs of inoculation; type: functional, organism-based; set-up: dose 50 mg/kg
Procedure, shortened: (§2)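 Neutropenic ICR mice (5-fluorouracil 150 mg/kg i.v., day −1) were infected i.v. with F. solani 95-2478 conidia. Posaconazole oral suspension was gavaged BID starting 12 h postinoculation and continued to day 9, then mice were followed off therapy to day 15. Moribund mice were euthanized and death was recorded the next day. Median and percent survival come from Kaplan-Meier curves versus untreated controls.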

[4] = test system: Fusarium solani; assay: Antifungal activity against inoculum range 7.7 x 10^4 to 7.8 x 10^4 conidia/animal Fusarium solani infected in ICR mouse assessed as bacterial count in kidney tissue at 6.25 mg/kg, po BID treated after 12 hrs of inoculation; type: functional
Procedure, shortened: (§3)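 Outbred ICR mice were made neutropenic with 5-fluorouracil 150 mg/kg i.v. 1 day before i.v. infection with F. solani isolate 95-2478 conidia (0.2 ml). Posaconazole oral suspension was given by gavage BID from 12 h after inoculation until day 9. Kidneys from moribund animals were homogenized and plated on potato dextrose agar, and CFU/g was counted after 48 h. Group medians were compared with untreated controls by Mann-Whitney.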

[5] = test system: Fusarium solani; assay: Antifungal activity against low - inoculum 7.5 x 10^4 conidia/ml Fusarium solani infected in ICR mouse assessed as bacterial count in kidney tissue at 50 mg/kg, po BID treated 2 days prior of infection; type: functional
Procedure, shortened: (§4)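 Prophylaxis model: posaconazole oral suspension was given by gavage BID starting 2 days before i.v. conidial challenge and continued to day 9. ICR mice were made neutropenic with 5-fluorouracil 150 mg/kg i.v. 1 day pre-inoculation, with n ≥10 per regimen. Kidneys were homogenized and plated on potato dextrose agar, and CFU/g was read after 48 h. Results were compared with untreated controls by Mann-Whitney.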

[6] = test system: Fusarium solani; assay: Antifungal activity against mid- inoculum 6.5 x 10^5 conidia/ml Fusarium solani infected in ICR mouse assessed as rate of survival at 25 mg/kg, po BID treated 2 days prior of infection; type: functional, organism-based; set-up: dose 25 mg/kg; procedure, shortened: as §1
[7] = test system: Fusarium solani; assay: Antifungal activity against low - inoculum 7.5 x 10^4 conidia/ml Fusarium solani infected in ICR mouse assessed as rate of survival at 6.25 mg/kg, po BID treated 2 days prior of infection; type: functional, organism-based; set-up: dose 6.25 mg/kg; procedure, shortened: as §1
[8] = test system: Fusarium solani; assay: Antifungal activity against inoculum range 7.7 x 10^4 to 7.8 x 10^4 conidia/animal Fusarium solani infected in ICR mouse assessed as rate of survival at 50 mg/kg, po BID treated after 12 hrs of inoculation; type: functional, organism-based; set-up: dose 50 mg/kg; procedure, shortened: as §2
[9] = test system: Fusarium solani; assay: Antifungal activity against low - inoculum 7.5 x 10^4 conidia/ml Fusarium solani infected in ICR mouse assessed as bacterial count in kidney tissue at 6.25 mg/kg, po BID treated 2 days prior of infection; type: functional; procedure, shortened: as §4
[10] = test system: Fusarium solani; assay: Antifungal activity against inoculum range 6.5 x 10^5 to 6.8 x 10^5 conidia/animal Fusarium solani infected in ICR mouse assessed as bacterial count in kidney tissue at 50 mg/kg, po BID treated after 12 hrs of inoculation; type: functional; procedure, shortened: as §3
[11] = test system: Fusarium oxysporum; assay: Antifungal activity against Fusarium oxysporum isolate infected in ICR mouse; type: functional
[12] = test system: Fusarium solani; assay: Antifungal activity against high inoculum 2.9 x 10^6 conidia/animal Fusarium solani infected in ICR mouse assessed as rate of survival at 12.5 mg/kg, po BID treated after 12 hrs of inoculation; type: functional, organism-based; set-up: dose 12.5 mg/kg; procedure, shortened: as §2
[13] = test system: Fusarium solani; assay: Antifungal activity against inoculum of 1x10^5 conidia/ml Fusarium solani isolate 95-2478 after 48 hrs by XTT assay; type: functional, organism-based; conditions: isolate 95-2478, 48 h
Procedure, shortened: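 Isolate 95-2478 conidia were grown 10 days at 37°C on potato dextrose agar. They were exposed in microtiter trays to posaconazole (DMSO stock; final 0 to 8 μg/ml) in RPMI with 2% glucose and 0.165 M MOPS, pH 7.0. Incubation ran 24 or 48 h, and XTT reduction was read at 492 nm in triplicate. Absorbance was expressed as percent of growth control, and IC50/IC90 came from a four-parameter inhibitory sigmoid fit.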

[14] = test system: Fusarium solani; assay: Antifungal activity against inoculum range 6.5 x 10^5 to 6.8 x 10^5 conidia/animal Fusarium solani infected in ICR mouse assessed as rate of survival at 12.5 mg/kg, po BID treated after 12 hrs of inoculation; type: functional, organism-based; set-up: dose 12.5 mg/kg; procedure, shortened: as §2
[15] = test system: Fusarium solani; assay: Antifungal activity against inoculum range 7.7 x 10^4 to 7.8 x 10^4 conidia/animal Fusarium solani infected in ICR mouse assessed as rate of survival at 25 mg/kg, po BID treated after 12 hrs of inoculation; type: functional, organism-based; set-up: dose 25 mg/kg; procedure, shortened: as §2
[16] = test system: Fusarium solani; assay: Antifungal activity against high inoculum 2.9 x 10^6 conidia/animal Fusarium solani infected in ICR mouse assessed as bacterial count in kidney tissue at 25 mg/kg, po BID treated after 12 hrs of inoculation; type: functional; procedure, shortened: as §3
[17] = test system: Fusarium solani; assay: Antifungal activity against inoculum range 6.5 x 10^5 to 6.8 x 10^5 conidia/animal Fusarium solani infected in ICR mouse assessed as rate of survival at 25 mg/kg, po BID treated after 12 hrs of inoculation; type: functional, organism-based; set-up: dose 25 mg/kg; procedure, shortened: as §2
[18] = test system: Fusarium solani; assay: Antifungal activity against inoculum range 7.7 x 10^4 to 7.8 x 10^4 conidia/animal Fusarium solani infected in ICR mouse assessed as bacterial count in kidney tissue at 12.5 mg/kg, po BID treated after 12 hrs of inoculation; type: functional; procedure, shortened: as §3
[19] = test system: Fusarium solani; assay: Antifungal activity against mid- inoculum 6.5 x 10^5 conidia/ml Fusarium solani infected in ICR mouse assessed as rate of survival at 6.25 mg/kg, po BID treated 2 days prior of infection; type: functional, organism-based; set-up: dose 6.25 mg/kg; procedure, shortened: as §1
[20] = test system: Fusarium solani; assay: Antifungal activity against high inoculum 2.9 x 10^6 conidia/animal Fusarium solani infected in ICR mouse assessed as rate of survival at 6.25 mg/kg, po BID treated after 12 hrs of inoculation; type: functional, organism-based; set-up: dose 6.25 mg/kg; procedure, shortened: as §2
[21] = test system: Fusarium solani; assay: Antifungal activity against mid- inoculum 6.5 x 10^5 conidia/ml Fusarium solani infected in ICR mouse assessed as bacterial count in kidney tissue at 50 mg/kg, po BID treated 2 days prior of infection; type: functional; procedure, shortened: as §4
[22] = test system: Fusarium solani; assay: Antifungal activity against low - inoculum 7.5 x 10^4 conidia/ml Fusarium solani infected in ICR mouse assessed as bacterial count in kidney tissue at 25 mg/kg, po BID treated 2 days prior of infection; type: functional; procedure, shortened: as §4
[23] = test system: Fusarium solani; assay: Antifungal activity against mid- inoculum 6.5 x 10^5 conidia/ml Fusarium solani infected in ICR mouse assessed as bacterial count in kidney tissue at 25 mg/kg, po BID treated 2 days prior of infection; type: functional; procedure, shortened: as §4
[24] = test system: Fusarium solani; assay: Antifungal activity against low - inoculum 7.5 x 10^4 conidia/ml Fusarium solani infected in ICR mouse assessed as rate of survival at 25 mg/kg, po BID treated 2 days prior of infection; type: functional, organism-based; set-up: dose 25 mg/kg; procedure, shortened: as §1

CC[C@@H]([C@H](C)O)n1ncn(-c2ccc(N3CCN(c4ccc(OC[C@@H]5CO[C@@](Cn6cncn6)(c6ccc(F)cc6F)C5)cc4)CC3)cc2)c1=O [POSACONAZOLE]
Activity [1]: Active
concentration at 4 h [2]: 5300 ng/mL
Activity [3]: Active
log10CFU/g [4]: 5
log10CFU/g [5]: 2.9
Activity [6]: Active
Activity [7]: Active
Activity [8]: Active
log10CFU/g [9]: 2.8
log10CFU/g [10]: 5.4
MIC [11]: > 16 µg/mL
Activity [12]: Active
IC50 [13]: > 8 µg/mL
IC90 [13]: > 8 µg/mL
Activity [14]: Active
Activity [15]: Active
log10CFU/g [16]: 5.3
Activity [17]: Active
log10CFU/g [18]: 5.1
Activity [19]: Active
Activity [20]: Active
log10CFU/g [21]: 4.7
log10CFU/g [22]: 4.5
log10CFU/g [23]: 5.5
Activity [24]: Active

Source: ChEMBL document CHEMBL1649304, “Efficacy of posaconazole as treatment and prophylaxis against Fusarium solani” (Antimicrob Agents Chemother, 2010)
